In ChEMBL document CHEMBL4184218, “Design, synthesis and biological evaluation of new carbazole derivatives as anti-cancer and anti-migratory agents” (Bioorg Med Chem, 2018):
The source made the active and inactive calls. The calls are words filed in the database; no cut-off is given here.

Experiments:
MCF7 = test: Growth inhibition of human MCF7 cells after 24 hrs by SRB assay; type: functional; details: MCF7, 24 h
Procedure, shortened: (§1)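 Sulforhodamine B growth assay in MCF-7 or MDA-MB-231 breast cancer cells after 24 h of compound treatment. GI50 is the concentration giving 50% inhibition of proliferation, with an upper test limit of 50 µM. Values are the mean of triplicate experiments.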

MDA-MB-231 [1] = test: Growth inhibition of human MDA-MB-231 cells after 24 hrs by SRB assay; type: functional; details: MDA-MB-231, 24 h; procedure, shortened: as §1
[2] = biological target: Ras-related C3 botulinum toxin substrate 1 (Homo sapiens) (UniProt P63000); test: Inhibition of Rac1 in human MDA-MB-435 cells assessed as reduction in phosphorylation at Thr423 residue at 2 uM after 24 hrs by Western blot analysis; type: cell-based
MDA-MB-231 [3] = test: Anti-migratory activity against human MDA-MB-231 cells assessed as reduction in cell migration at 5 uM after 24 hrs by scratch wound-healing assay relative to control; type: functional; set-up: scale not given: the % may be the effect or the level left
[4] = biological target: Ras-related C3 botulinum toxin substrate 1 (Homo sapiens, UniProt P63000, G15A); test: Inhibition of Vav2 binding to Rac1 G15A mutant in human MDA-MB-231 cells after 1 hr by pull down assay; type: cell-based
[5] = Growth inhibition of human MCF10A cells at 10 uM after 24 hrs by MTT assay relative to control; type: cell-based, MCF-10A; details: read-out: GI
[6] = biological target: Ras-related C3 botulinum toxin substrate 1 (Homo sapiens) (UniProt P63000); test: Inhibition of Rac1 in human MDA-MB-435 cells assessed as reduction in Rac-GTP level atv 250 nM after 24 hrs by ELISA-based pull down assay; type: cell-based
[7] = biological target: Ras-related C3 botulinum toxin substrate 1 (Homo sapiens) (UniProt P63000); test: Inhibition of Rac1 in human MDA-MB-231 cells assessed as reduction in Rac-GTP level at 250 nM after 24 hrs by ELISA-based pull down assay; type: cell-based
MDA-MB-231 [8] = test: Anti-migratory activity against human MDA-MB-231 cells assessed as cell migration at 10 uM after 12 hrs by scratch wound-healing assay; type: functional, cell-based
Procedure, shortened: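 Scratch wound-healing assay in MDA-MB-231 cells with test compounds at 10 µM against vehicle (0.02% DMSO). Wounds were photographed at 0, 12 and 24 h. Migration was taken as the distance travelled from the scratch edge toward its centre, relative to control. Values are the average of three independent experiments.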

MCF-10A [9] = test: Growth inhibition of human MCF10A cells up to 36 uM after 24 hrs by CellTiter 96 aqueous one solution cell proliferation assay; type: cell-based
MCF-10A [10] = test: Cytotoxicity against human MCF10A cells assessed as reduction in cell viability at 30 to 50 uM after 24 hrs by CellTiter 96 aqueous one solution cell proliferation assay; type: cell-based

GI50 (MCF7) [µM] | GI50 (MDA-MB-231 [1]) [µM] | Compound | also measured
14 | 18 | CCN(CC)CCNC(=O)c1cccnc1Nc1ccc2c(c1)c1ccccc1n2CC | –
> 50 | > 50 | CCn1c2ccccc2c2cc(NC(=O)c3nccnc3C(=O)NCCCn3ccnc3)ccc21 | –
> 50 | > 50 | CCn1c2ccccc2c2cc(Nc3ncccc3C(=O)NCCN3CCN(C(=O)OC(C)(C)C)CC3)ccc21 | –
13 | 18 | CCN(CC)CCCC(C)NC(=O)c1cccnc1Nc1ccc2c(c1)c1ccccc1n2CC (configuration not stated) | –
> 50 | 19 | CCn1c2ccccc2c2cc(NC(=O)c3cccnc3NCCCN3CCOCC3)ccc21 | –
32 | 39 | CCn1c2ccccc2c2cc(C(=O)Nc3cccnc3NCCCN3CCOCC3)ccc21 | –
28 | > 50 | CCn1c2ccccc2c2cc(Nc3ncccc3C(=O)NCCCN3CCOCC3)ccc21 | –
> 50 | > 50 | CCn1c2ccccc2c2cc(Nc3ncccc3C(=O)Nc3cc(OC)c(OC)c(OC)c3)ccc21 | –
15 | 23 | CCn1c2ccccc2c2cc(Nc3ncccc3NC(=O)CCN3CCCCC3)ccc21 | –
> 50 | > 50 | CCn1c2ccccc2c2cc(NC(=O)c3nccnc3C(=O)NCCN3CCOCC3)ccc21 | –
> 50 | > 50 | CCn1c2ccccc2c2cc(NC(=O)c3nccnc3C(=O)NCCOC)ccc21 | –
> 50 | > 50 | CCn1c2ccccc2c2cc(NC(=O)c3cccnc3N3CCOCC3)ccc21 | Activity (MDA-MB-231 [8]): Active
> 50 | > 50 | CCn1c2ccccc2c2cc(NC(=O)c3ccccc3C(=O)NCCO)ccc21 | –
41 | 31 | CCn1c2ccccc2c2cc(Nc3ncccc3NC(=O)c3cccnc3)ccc21 | –
> 50 | > 50 | CCn1c2ccccc2c2cc(NC(=O)c3cccnc3N3CCN(C(C)=O)CC3)ccc21 | –
> 50 | > 50 | CCn1c2ccccc2c2cc(NC(=O)c3nccnc3C(=O)NCCCN3CCOCC3)ccc21 | –
> 50 | > 50 | CCn1c2ccccc2c2cc(NC(=O)c3ccccc3C(=O)NCCOC)ccc21 | –
27 | > 50 | CCn1c2ccccc2c2cc(Nc3ncccc3C(=O)NCCCn3ccnc3)ccc21 | –
> 50 | > 50 | CCn1c2ccccc2c2cc(NC(=O)c3cccnc3N3CCN(c4ccccc4)CC3)ccc21 | –

Compound | GI50 (MCF7) [µM] | GI50 (MDA-MB-231 [1]) [µM] | also measured
CCn1c2ccccc2c2cc(Nc3ccnc(NCCCN4CCOCC4)n3)ccc21 | 14 | 15 | inhibition [2]: 60%; Activity (MDA-MB-231 [3]): 17%; IC50 [4]: 1.1 µM; inhibition at 24 h, 10 µM [5]: 50%
CCn1c2ccccc2c2cc(C(=O)Nc3cccnc3N3CCOCC3)ccc21 | > 50 | > 50 | inhibition [6]: 55%; inhibition [7]: 55%; Activity (MDA-MB-231 [8]): Active; growth inhibition (GI) (MCF-10A [9]): Non-Toxic; Activity (MCF-10A [10]): Non-Toxic
